From ChEMBL document CHEMBL2346554, “Extreme multidrug resistant HIV-1 protease with 20 mutations is resistant to novel protease inhibitors with P1'-pyrrolidinone or P2-tris-tetrahydrofuran” (J Med Chem, 2013)
Active and inactive are the calls of the source. The calls are words filed in the database; no cut-off is given here.

Assays:
[1] = target: Protease (Human immunodeficiency virus 1) (UniProt Q9YQ12); conditions: 0.5 to 8 uM
[2] = system: Human immunodeficiency virus type 1 protease (Human immunodeficiency virus 1), Q72874 [Q7K,L10F,I13V,I15V,D30V,V32I,L33F,E35D,M36I,S37N,I47V,I54L,Q58E,I62V,L63P,A71V,I84V,N88D,L89T,L90M]; assay: Inhibition of transferrin receptor-fused HIV1 protease Q7K, L10F, I13V, I15V, D30V, V32I, L33F, E35D, M36I, S37N, I47V, I54L, Q58E, I62V, L63P, A71V, I84V, N88D, L89T, L90M mutant autoprocessing expressed in Escherichia coli at 100 to 150 uM by SDS-PAGE analysis
[3] = system: Human immunodeficiency virus type 1 protease (Human immunodeficiency virus 1), Q72874 [Q7K,L10F,I13V,I15V,D30V,V32I,L33F,E35D,M36I,S37N,I47V,I54L,Q58E,I62V,L63P,A71V,I84V,N88D,L89T,L90M]; assay: Binding affinity to HIV1 protease Q7K, L10F, I13V, I15V, D30V, V32I, L33F, E35D, M36I, S37N, I47V, I54L, Q58E, I62V, L63P, A71V, I84V, N88D, L89T, L90M mutant expressed in Escherichia coli BL21 (DE3) assessed as association constant by isothermal titration calorimetric analysis
Outline: (§1)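 PR20 (1.8−2.15 mg/mL in 12 mM HCl) was folded by adding 5 mM sodium acetate pH 6, then 100 mM sodium acetate pH 5, and centrifuged. It was titrated in the ITC cell with inhibitor at ~10-fold the PR20 concentration, in matching buffer. Inhibitor concentration was estimated from the fitted N at known PR20, assuming 1:1 binding. KL = 1/KA.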

[4] = system: Human immunodeficiency virus type 1 protease (Human immunodeficiency virus 1), Q72874 [Q7K,L10F,I13V,I15V,D30V,V32I,L33F,E35D,M36I,S37N,I47V,I54L,Q58E,I62V,L63P,A71V,I84V,N88D,L89T,L90M]; assay: Binding affinity to HIV1 protease Q7K, L10F, I13V, I15V, D30V, V32I, L33F, E35D, M36I, S37N, I47V, I54L, Q58E, I62V, L63P, A71V, I84V, N88D, L89T, L90M mutant expressed in Escherichia coli BL21 (DE3) assessed as dissociation constant by isothermal titration calorimetric analysis
Outline: as §1

[5] = system: Human immunodeficiency virus type 1 protease (Human immunodeficiency virus 1), Q72874 [Q7K,L10F,I13V,I15V,D30V,V32I,L33F,E35D,M36I,S37N,I47V,I54L,Q58E,I62V,L63P,A71V,I84V,N88D,L89T,L90M]; assay: Inhibition of transferrin receptor-fused HIV1 protease Q7K, L10F, I13V, I15V, D30V, V32I, L33F, E35D, M36I, S37N, I47V, I54L, Q58E, I62V, L63P, A71V, I84V, N88D, L89T, L90M mutant autoprocessing expressed in Escherichia coli up to 100 uM by SDS-PAGE analysis
Outline: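 TFR-fused PR20 precursor was expressed in E. coli cultures grown with increasing inhibitor in the medium, up to 100 μM. The protein was partially purified, and autoprocessing was assessed by SDS-PAGE against wild-type TFR-PR with inhibitor.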

[6] = target: Protease (Human immunodeficiency virus 1) (UniProt Q9YQ12); assay: Inhibition of HIV1 protease dimerization transfected in COS7 cells relative to darunavir; format: cell-based; conditions: COS-7
[7] = system: Human immunodeficiency virus type 1 protease (Human immunodeficiency virus 1), Q72874 [Q7K,L10F,I13V,I15V,D30V,V32I,L33F,E35D,M36I,S37N,I47V,I54L,Q58E,I62V,L63P,A71V,I84V,N88D,L89T,L90M]; assay: Ratio of amprenavir dissociation constant K to compound dissociation constant K for HIV1 protease Q7K, L10F, I13V, I15V, D30V, V32I, L33F, E35D, M36I, S37N, I47V, I54L, Q58E, I62V, L63P, A71V, I84V, N88D, L89T, L90M mutant

CC(C)CN(C[C@@H](O)[C@H](Cc1ccccc1)NC(=O)O[C@H]1CO[C@H]2OCC[C@H]21)S(=O)(=O)c1ccc(N)cc1
inhibition [1]: Active
inhibition [2]: inactive
K [3]: 24.5 ×10⁶ /M
K [4]: 41 nM

COc1ccc(S(=O)(=O)N(CC(C)C)C[C@@H](O)[C@H](Cc2ccccc2)NC(=O)O[C@H]2CO[C@H]3O[C@@H]4OCC[C@@H]4[C@H]32)cc1
K [3]: 25.3 ×10⁶ /M
K [4]: 39.5 nM
inhibition [5]: inactive
fold change (FC) [6]: 10
Ratio [7]: 4.5

CC(C)CN(C[C@@H](O)[C@H](Cc1ccccc1)NC(=O)O[C@H]1CCOC1)S(=O)(=O)c1ccc(N)cc1
inhibition [2]: inactive
K [3]: 5.61 ×10⁶ /M
K [4]: 178 nM

COc1ccc(S(=O)(=O)N(C[C@H]2CCC(=O)N2)C[C@@H](O)[C@H](Cc2ccccc2)NC(=O)O[C@@H]2C[C@@H]3CCO[C@@H]3C2)cc1
K [3]: 1.04 ×10⁶ /M
K [4]: 960 nM
inhibition [5]: inactive
